Results published in ChEMBL document CHEMBL1148449, “Discovery, modeling, and human pharmacokinetics of N-(2-acetyl-4,6-dimethylphenyl)-3-(3,4-dimethylisoxazol-5-ylsulfamoyl)thiophene-2-carboxamide (TBC3711), a second generation, ETA selective, and orally bioavailable endothelin antagonist” (J Med Chem, 2004).

How the values were obtained:
[1] = Compound was evaluated for oral bioavailability in human; assay type: ADME, organism-based; conditions: in vivo, read-out: Activity
[2] = (§1) Compound was evaluated for area under the curve expressed as (h*ug/ml); assay type: ADME, organism-based; design: concentration or dose not given beside the values; conditions: rat, in vivo
In short: (§2)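 Rats given 50 mg/kg orally. Plasma was separated at once by centrifugation and stored at -80 °C. Proteins were precipitated with acetonitrile and drug measured by HPLC to give Cmax, AUC and t1/2.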

[3] = molecular target: Endothelin-1 receptor (Homo sapiens) (UniProt P25101); test: Selectivity towards endothelin A receptor in human.
Endothelin-1 receptor [4] = molecular target: T1, Endothelin-1 receptor (Homo sapiens, UniProt P25101); test: Displacement of [125I]ET-1 from Endothelin A receptor
T1 sequence (P25101 whole entry): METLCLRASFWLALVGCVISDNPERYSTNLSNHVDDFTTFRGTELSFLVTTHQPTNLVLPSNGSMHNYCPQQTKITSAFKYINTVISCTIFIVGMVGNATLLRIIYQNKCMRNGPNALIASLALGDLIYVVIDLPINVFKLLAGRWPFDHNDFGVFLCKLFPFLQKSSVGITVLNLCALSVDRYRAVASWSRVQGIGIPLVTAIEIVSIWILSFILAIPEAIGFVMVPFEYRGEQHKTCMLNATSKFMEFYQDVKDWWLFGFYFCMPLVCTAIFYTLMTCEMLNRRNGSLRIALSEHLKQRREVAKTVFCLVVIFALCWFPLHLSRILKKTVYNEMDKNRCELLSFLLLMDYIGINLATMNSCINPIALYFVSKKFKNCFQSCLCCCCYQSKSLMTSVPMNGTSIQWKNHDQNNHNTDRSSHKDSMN

[5] = Cmax in rat plasma after oral dose (50 mg/Kg); assay type: ADME, organism-based; design: dose 50 mg/Kg, route oral; in short: as §2
Rattus norvegicus [6] = test: Compound was evaluated for oral dose to effect 50% inhibition of mean pulmonary arterial pressure (MPAP); assay type: functional, Artery
In short: (§3)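 Acute hypoxia-induced pulmonary hypertension model in rats. Compound given orally; the oral dose giving 50% inhibition of the increase in mean pulmonary arterial pressure is reported.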

[7] = Half life period was determined; 6-7; assay type: ADME; conditions: human
[8] = Half life period was determined; assay type: ADME, organism-based; conditions: rat, in vivo; in short: as §2
[9] = Compound was evaluated for oral bioavailability in rats; conditions: rat, in vivo
[10] = molecular target: Endothelin receptor (Rattus norvegicus) (UniProt P26684+P21451); test: Selectivity for endothelin A receptor over endothelin receptor B; assay type: protein assay
[11] = Half life period was evaluated in rat; conditions: in vivo
[12] = Compound was evaluated for oral bioavailability in dog; 90-100; assay type: ADME, organism-based, Canis lupus familiaris; conditions: in vivo, read-out: Activity
[13] = molecular target: T2, Endothelin receptor type B (Homo sapiens, UniProt P24530); test: Inhibitory concentration towards endothelin B receptor in human; assay type: functional
T2 sequence (P24530 whole entry): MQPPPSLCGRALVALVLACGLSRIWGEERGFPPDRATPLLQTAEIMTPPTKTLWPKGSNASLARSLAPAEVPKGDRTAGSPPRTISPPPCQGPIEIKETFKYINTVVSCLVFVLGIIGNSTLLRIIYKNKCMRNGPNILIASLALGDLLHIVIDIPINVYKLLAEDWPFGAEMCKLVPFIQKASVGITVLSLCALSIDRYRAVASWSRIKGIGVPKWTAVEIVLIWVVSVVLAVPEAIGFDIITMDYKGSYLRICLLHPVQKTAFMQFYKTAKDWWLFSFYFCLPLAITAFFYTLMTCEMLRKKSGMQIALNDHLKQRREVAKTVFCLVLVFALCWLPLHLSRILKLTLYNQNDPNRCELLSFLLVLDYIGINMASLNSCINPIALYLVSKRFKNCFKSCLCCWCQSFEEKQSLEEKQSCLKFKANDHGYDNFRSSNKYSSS

[14] = Half life period was evaluated in rat; 5.9-7.5; assay type: ADME, organism-based; conditions: in vivo; in short: as §2
Endothelin-1 receptor [15] = molecular target: T3, Endothelin-1 receptor (Rattus norvegicus, UniProt P26684); test: Binding affinity towards Endothelin A receptor
T3 sequence (P26684 whole entry): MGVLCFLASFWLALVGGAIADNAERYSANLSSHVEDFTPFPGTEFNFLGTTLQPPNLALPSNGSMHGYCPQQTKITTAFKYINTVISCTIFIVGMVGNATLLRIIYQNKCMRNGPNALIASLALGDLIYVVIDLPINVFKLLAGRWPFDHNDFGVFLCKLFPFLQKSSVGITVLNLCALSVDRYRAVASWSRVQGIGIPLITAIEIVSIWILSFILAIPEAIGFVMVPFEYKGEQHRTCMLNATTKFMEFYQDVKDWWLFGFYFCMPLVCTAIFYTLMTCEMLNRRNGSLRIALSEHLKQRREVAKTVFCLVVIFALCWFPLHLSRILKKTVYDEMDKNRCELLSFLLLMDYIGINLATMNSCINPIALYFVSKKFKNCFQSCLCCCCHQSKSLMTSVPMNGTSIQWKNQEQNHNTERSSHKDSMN

[16] = Half life period was evaluated in dog; 4-4.8; assay type: ADME, organism-based, Canis lupus familiaris; conditions: in vivo
Rattus norvegicus [17] = test: Compound was evaluated for oral dose to effect 50% inhibition of mean pulmonary arterial pressure; assay type: functional, Artery; in short: as §3
[18] = as §1; assay type: ADME; conditions: human; in short: as §2
[19] = Half life period was evaluated in human; assay type: ADME

Sequence of Endothelin receptor (Rattus norvegicus) (P21451 whole entry, looked up, one chain of several): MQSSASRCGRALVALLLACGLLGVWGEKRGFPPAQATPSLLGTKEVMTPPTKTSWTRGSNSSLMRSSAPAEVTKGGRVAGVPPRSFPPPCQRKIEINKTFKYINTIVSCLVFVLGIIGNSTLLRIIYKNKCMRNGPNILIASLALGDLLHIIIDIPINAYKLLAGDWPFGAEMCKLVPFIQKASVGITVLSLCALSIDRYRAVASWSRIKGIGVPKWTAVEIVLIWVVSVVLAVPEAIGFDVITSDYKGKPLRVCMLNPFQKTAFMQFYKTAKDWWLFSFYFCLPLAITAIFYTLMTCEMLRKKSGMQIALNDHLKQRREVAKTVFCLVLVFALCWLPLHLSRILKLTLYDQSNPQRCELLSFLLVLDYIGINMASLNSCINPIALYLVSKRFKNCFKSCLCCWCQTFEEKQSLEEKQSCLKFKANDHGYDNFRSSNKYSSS

Row | bioavailability [1] [%] | AUC [2] [µg·h/mL] | Selectivity [3] | IC50 (Endothelin-1 receptor [4]) [nM] | Cmax [5] [µg/mL] | half-life [7] [h] | half-life [8] [h] | bioavailability [9] [%] | Selectivity [10] | half-life [11] [min] | bioavailability [12] [%] | IC50 [13] [nM] | half-life [14] [h] | Ki (Endothelin-1 receptor [15]) [nM] | half-life [16] [h] | AUC [18] [µg·h/mL] | half-life [19] [h] | Structure (SMILES) | Activity (Rattus norvegicus [6]) [mg/kg] | Activity (Rattus norvegicus [17]) [mg/kg]
1 | > 80 | 1310 | 441000 | 0.08 | 180 | 7 | 5.3 | ~100 |  |  |  |  |  |  |  |  |  | CC(=O)c1cc(C)cc(C)c1NC(=O)c1sccc1S(=O)(=O)Nc1onc(C)c1C | < 1 | 
2 |  |  |  | 23 |  |  |  |  | 56 | 7.8 |  |  |  |  |  |  |  | COc1ccccc1Oc1c(NS(=O)(=O)c2ccc(C(C)C)cn2)nc(-c2ccnc(-c3nnn[nH]3)c2)nc1OCCO [TEZOSENTAN] |  | 
3 | ~80 |  | 6500 |  |  |  |  |  | 7000 |  | 100 | 9800 | 7.5 | 0.43 | 4.8 | 33 | 6.46 | Cc1cc2c(cc1CC(=O)c1sccc1S(=O)(=O)Nc1onc(C)c1Cl)OCO2 [SITAXENTAN] |  | 2.5
